The source made the active and inactive calls. No cut-off for these calls is given here.
How the values were obtained:
Human betaherpesvirus 5 [1] = experiment: Antiviral activity against HCMV Towne infected in human HFF cells assessed as reduction in plaque formation treated with compound following viral infection and incubated for 8 to 10 days by crystal violet staining based assay; type: functional, organism-based; conditions: Human betaherpesvirus 5, strain Towne
Human betaherpesvirus 5 [2] = experiment: Antiviral activity against GCV-resistant HCMV Towne infected in human HFF cells assessed as reduction in plaque formation treated with compound following viral infection and incubated for 8 to 10 days by crystal violet staining based assay; type: functional, organism-based; conditions: Human betaherpesvirus 5, strain Towne
Human betaherpesvirus 5 [3] = experiment: Antiviral activity against HCMV TB40 infected in human HFF cells assessed as reduction in plaque formation treated with compound following viral infection and incubated for 8 to 10 days by crystal violet staining based assay; type: functional, organism-based; conditions: Human betaherpesvirus 5, TB40, HFF
HFF = experiment: Cytotoxicity against human HFF cells assessed as reduction in cell viability incubated for 72 hrs or 10 days by MTT assay; type: cell-based
Summary of the method: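 MTT assay on uninfected cells exposed to compound for 72 h or 8–10 days, matching the antiviral assay durations. MTT (5 mg/mL stock in PBS) added, then 2–3 h at 37 °C. Formazan absorbance read at 560 nm.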

Human alphaherpesvirus 1 = experiment: Antiviral activity against HSV 1 infected in African green monkey Vero cells assessed as reduction in plaque formation incubated for 36 hrs by crystal violet staining based assay; type: functional, organism-based
Summary of the method: (§1)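 Plaque reduction in Vero cells: virus adsorbed 60 min, then compound added in a carboxymethylcellulose overlay. Plaques counted after 36 h by crystal violet staining.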

Human alphaherpesvirus 2 = experiment: Antiviral activity against HSV 2 infected in African green monkey Vero cells assessed as reduction in plaque formation incubated for 36 hrs by crystal violet staining based assay; type: functional, organism-based; summary of the method: as §1
Human gammaherpesvirus 4 = experiment: Antiviral activity against EBV infected in human AKATA cells assessed as reduction in IgG-induced lytic virus replication measured at 48 hrs post-lytic induction by qRT-PCR analysis; type: functional, organism-based
[4] = Antiviral activity against Mouse Cytomegalovirus Smith (ATCC VR-1399) infected in mouse MEF cells assessed as reduction in plaque formation measured after 3 days by crystal violet staining based assay; type: functional, cell-based, Murine cytomegalovirus (strain Smith)
Summary of the method: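 Plaque reduction with MCMV Smith in mouse embryonic fibroblasts, with compound in a carboxymethylcellulose overlay. Assay ended at 3 days and plaques counted after crystal violet staining.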

Human betaherpesvirus 5 [5] = experiment: (§2) Antiviral activity against pp28-luciferase expressing HCMV Towne infected in human HFF cells assessed as reduction in viral replication treated with compound at 24 hrs post viral infection at MOI of 1 PFU/cell and measured after 3 days by luciferase reporter gene assay; type: functional, organism-based; conditions: strain Towne
Summary of the method: (§3)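 Time-of-addition in HFFs infected with HCMV Towne (MOI 1). Add-on: compound added at 0, 6, 24 or 48 hpi. Removal: compound added right after infection and washed out after 0, 6, 24 or 48 h. Luciferase read at 72 hpi.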

Human betaherpesvirus 5 [6] = experiment: as §2, with “immediately after” for “at 24 hrs post”, “PFU/cell followed by compound washout after 6 hrs” for “PFU/cell”; type: functional; conditions: for Activity: strain Towne; summary of the method: as §3
Human betaherpesvirus 5 [7] = experiment: Antiviral activity against HCMV Towne infected in human HFF cells assessed as reduction in plaque formation treated with compound following viral infection at MOI of 1 PFU/cell and measured at 10 days post-infection in presence of letermovir by crystal violet staining based assay; type: functional, organism-based; conditions: Human betaherpesvirus 5, strain Towne, 240 h
Human betaherpesvirus 5 [8] = experiment: Antiviral activity againstpp28-luciferase expressing HCMV Towne infected in human HFF cells assessed as reduction in viral replication treated with compound following viral infection at MOI of 1 PFU/cells measured after 3 days in presence of GCV by luciferase reporter gene assay; type: functional, organism-based; conditions: Human betaherpesvirus 5, strain Towne, 72 h
Summary of the method: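 HFFs in 96-well plates were infected with pp28-luciferase Towne HCMV, in which luciferase is driven by the UL99 late promoter, at MOI 1. A dose-response of each drug alone gave its EC₅₀. Combinations started at twice each EC₅₀ in DMEM with 4% FBS, followed by two-fold serial dilutions, and were added after infection. Luciferase was read in cell lysates at 72 hpi. The Bliss ratio is observed over expected inhibition.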

Human betaherpesvirus 5 [9] = experiment: (§4) Antiviral activity against pp28-luciferase harboring UL97 C607Y mutant expressing GCV-resistant HCMV Towne infected in human HFF cells assessed as reduction in viral replication at 0.5 to 3 uM treated with compound following viral infection at MOI of 0.1 PFU/cell and measured at 72 hrs post infection by luciferase reporter gene assay; type: functional, organism-based; conditions: strain Towne
Summary of the method: (§5)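 HFFs infected with GCV-resistant pp28-luciferase Towne (MOI 0.1), then treated with a compound dilution series. Luciferase, driven by the UL99 late promoter, read in cell lysates at 72 hpi. Data are mean ± SD of triplicates from a single experiment.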

Human betaherpesvirus 5 [10] = experiment: Antiviral activity against HCMV TB40 infected in human HFF cells assessed as reduction in plaque formation at 0.1 to 3 uM treated with compound following viral infection at […] measured after 8 days by crystal violet staining analysis; type: functional, organism-based
Summary of the method: (§6)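 HFFs (2 × 10⁵/well) infected with HCMV TB40 at about 100 plaques/well for 90 min. Inoculum removed, then DMEM with 0.5% CMC, 4% FBS and compound added. Incubated at 37 °C; plaques stained with crystal violet and counted at 8 dpi. Experiment repeated three times; one representative shown.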

Human betaherpesvirus 5 [11] = experiment: Inhibition of viral protein expression in HCMV Towne infected in human HFF cells assessed as reduction in IE2 expression at 0.1 to 10 uM treated with compound following viral infection at MOI of 1 PFU/cell measured at 72 hrs post infection by Western blot analysis; type: functional, organism-based; conditions: strain Towne
Summary of the method: (§7)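 HFFs infected with HCMV Towne (MOI 1), then treated with compound. Lysates taken at 72 hpi, equal protein loaded on 8–10% Tris-glycine SDS-PAGE and transferred to PVDF. Primary antibodies overnight at 4 °C, HRP secondary, chemiluminescent detection; β-actin as loading control.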

Human betaherpesvirus 5 [12] = experiment: Inhibition of viral protein expression in HCMV Towne infected in human HFF cells assessed as reduction in UL44 expression at 0.1 to 10 uM treated with compound following viral infection at MOI of 1 PFU/cell measured at 72 hrs post infection by Western blot analysis; type: functional, organism-based; conditions: strain Towne; summary of the method: as §7
Human betaherpesvirus 5 [13] = experiment: Inhibition of viral protein expression in HCMV Towne infected in human HFF cells assessed as reduction in UL84 expression at 0.1 to 10 uM treated with compound following viral infection at MOI of 1 PFU/cell measured at 72 hrs post infection by Western blot analysis; type: functional, organism-based; conditions: strain Towne; summary of the method: as §7
Human betaherpesvirus 5 [14] = experiment: Inhibition of viral protein expression in HCMV Towne infected in human HFF cells assessed as reduction in pp65 expression at 0.1 to 10 uM treated with compound following viral infection at MOI of 1 PFU/cell measured at 72 hrs post infection by Western blot analysis; type: functional, organism-based; conditions: strain Towne
Summary of the method: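 Lysates taken at 72 hpi, equal protein run on SDS-PAGE and transferred to PVDF. Immunoblot for viral proteins (IE1/2, UL84, UL44, pp65) with β-actin as loading reference, chemiluminescent detection.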

Human betaherpesvirus 5 [15] = experiment: Inhibition of viral protein expression in HCMV Towne infected in human HFF cells assessed as reduction in IE1 expression at 0.1 to 10 uM treated with compound following viral infection at MOI of 1 PFU/cell measured at 72 hrs post infection by Western blot analysis; type: functional, organism-based; conditions: strain Towne; summary of the method: as §7
Human betaherpesvirus 5 [16] = experiment: Antiviral activity against HCMV Towne infected in human HFF cells assessed as reduction in viral DNA replication at 1.5 uM treated with compound following viral infection at MOI of 0.1 PFU/cell by US17 real time PCR analysis; type: functional, organism-based; conditions: strain Towne
Summary of the method: (§8)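 At set time points supernatants were harvested and cells lysed for DNA. Cell-associated viral DNA and supernatant viral DNA quantified by real-time PCR targeting a 151-bp conserved US17 region.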

Human betaherpesvirus 5 [17] = experiment: Antiviral activity against HCMV Towne infected in human HFF cells assessed as reduction in viral DNA yields in the supernatant at 1.5 uM treated with compound following viral infection at MOI of 0.1 PFU/cell by US17 real time PCR analysis; type: functional, organism-based; conditions: strain Towne; summary of the method: as §8
Human betaherpesvirus 5 [18] = experiment: Antiviral activity against HCMV Towne infected in human HFF cells assessed as reduction in viral DNA replication at 2 uM treated with compound following viral infection at MOI of 0.1 PFU/cell by US17 real time PCR analysis; type: functional, organism-based; conditions: strain Towne; summary of the method: as §8
Human betaherpesvirus 5 [19] = experiment: Antiviral activity against HCMV Towne infected in human HFF cells assessed as reduction in viral DNA yields in the supernatant at 2 uM treated with compound following viral infection at MOI of 0.1 PFU/cell by US17 real time PCR analysis; type: functional, organism-based; conditions: strain Towne; summary of the method: as §8
Human betaherpesvirus 5 [20] = experiment: Antiviral activity against HCMV TB40 infected in human HFF cells assessed as reduction in plaque formation at 0.75 to 10 uM treated with compound following viral infection at […] measured after 8 days by crystal violet staining analysis; type: functional, organism-based; summary of the method: as §6
Human betaherpesvirus 5 [21] = experiment: as §4, with “1” for “0.5”, “5” for “3”; type: functional, organism-based; conditions: strain Towne; summary of the method: as §5
Human betaherpesvirus 5 [22] = experiment: Inhibition of viral protein expression in HCMV Towne infected in human HFF cells assessed as reduction in IE1 expression at 0.3 to 10 uM treated with compound following viral infection at MOI of 1 PFU/cell measured at 72 hrs post infection by Western blot analysis; type: functional, organism-based; conditions: strain Towne; summary of the method: as §7
Human betaherpesvirus 5 [23] = experiment: Inhibition of viral protein expression in HCMV Towne infected in human HFF cells assessed as reduction in IE2 expression at 0.3 to 10 uM treated with compound following viral infection at MOI of 1 PFU/cell measured at 72 hrs post infection by Western blot analysis; type: functional, organism-based; conditions: strain Towne; summary of the method: as §7
Human betaherpesvirus 5 [24] = experiment: Antiviral activity against HCMV Towne infected in human HFF cells assessed as reduction in viral DNA replication at 5 uM treated with compound following viral infection at MOI of 0.1 PFU/cell by US17 real time PCR analysis; type: functional, organism-based; conditions: strain Towne; summary of the method: as §8
Human betaherpesvirus 5 [25] = experiment: Antiviral activity against HCMV Towne infected in human HFF cells assessed as reduction in viral DNA yields in the supernatant at 5 uM treated with compound following viral infection at MOI of 0.1 PFU/cell by US17 real time PCR analysis; type: functional, organism-based; conditions: strain Towne; summary of the method: as §8
[26] = human gammaherpesvirus 4, 48 h, read-out: EC50

Row | Structure (SMILES) | EC50 (Human betaherpesvirus 5 [1]) [nM] | EC50 (Human betaherpesvirus 5 [2]) [nM] | EC50 (Human betaherpesvirus 5 [3]) [nM] | CC50 (HFF) [nM] | EC50 (Human alphaherpesvirus 1; vero) | EC50 (Human alphaherpesvirus 2; vero) | EC50 (Human gammaherpesvirus 4; [26]) [nM] | EC50 ([4]; mef) | Activity (Human betaherpesvirus 5 [5]) | Activity (Human betaherpesvirus 5 [6]) | EC50 (Human betaherpesvirus 5 [7]) [nM] | EC50 (Human betaherpesvirus 5 [8]) [nM] | Activity (Human betaherpesvirus 5 [9]) | Activity (Human betaherpesvirus 5 [10]) | inhibition (Human betaherpesvirus 5 [11]) | inhibition (Human betaherpesvirus 5 [12]) | inhibition (Human betaherpesvirus 5 [13]) | inhibition (Human betaherpesvirus 5 [14]) | also measured
1 | Nc1c(S(=O)(=O)c2cccs2)c2nc3ccccc3nc2n1Cc1ccccc1 | 390 | 260 | 330 | > 250000 | Not Active | Not Active | > 10000 | Not Active | inactive | Active | 130 | 570 | Active | Active | Active | Active | Active | Active | inhibition (Human betaherpesvirus 5 [15]): Active; Activity (Human betaherpesvirus 5 [16]): Active; Activity (Human betaherpesvirus 5 [17]): Active
2 | CCc1ccc(NC(=O)[C@H](Cc2c[nH]c3ccccc23)NC(=O)[C@@H]2Cc3ccccc3CN2)cc1 | 640 | 170 | 340 | 86000 |  |  |  |  | inactive |  | 140 | 550 | Active | Active | Active | Active | Active | Active | EC50 (Human alphaherpesvirus 1; Human alphaherpesvirus 1, Vero, 36 h, read-out: EC50): 1780 nM; EC50 (Human alphaherpesvirus 2; Human alphaherpesvirus 2, Vero, 36 h, read-out: EC50): 1300 nM; EC50 (Human gammaherpesvirus 4): Not Active; EC50 ([4]; Murid betaherpesvirus 1, ATCC VR-1399, MEF, 72 h, read-out: EC50): 11700 nM; inhibition (INH) (Human betaherpesvirus 5 [6]): 100%; Activity (Human betaherpesvirus 5 [18]): Active; Activity (Human betaherpesvirus 5 [19]): Active
3 | CCN1CCN(CCCNC(=O)c2ccc3c(c2)sc2nc(-c4ccc(OC)cc4)cn23)CC1 | 850 | 840 | 1210 | 70900 | Not Active | Not Active | 1920 | Not Active | inactive | Active | 610 | 690 |  |  |  |  |  |  | Activity (Human betaherpesvirus 5 [20]): Active; Activity (Human betaherpesvirus 5 [21]): Active; inhibition (Human betaherpesvirus 5 [22]): Active; inhibition (Human betaherpesvirus 5 [23]): Active; Activity (Human betaherpesvirus 5 [24]): Active; Activity (Human betaherpesvirus 5 [25]): Active
